Assay results published in ChEMBL document CHEMBL4396878, “Mechanisms of Specific versus Nonspecific Interactions of Aggregation-Prone Inhibitors and Attenuators” (J Med Chem, 2019).
Calls of active or inactive are those of the source. The calls are words filed in the database; no cut-off is given here.

Legend:
[1] = Aggregation property of the compound in NMR buffer at 250 uM by surface plasmon resonance analysis; assay type: physicochemical
In short: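 SPR on a nonfunctionalized gold nanoparticle sensor; samples in NMR buffer with DMSO at 1.25%, injected at 33 μL/min alongside matched DMSO controls (with HSA where present, 25 μM), in duplicate. Surface regenerated only after HSA-containing injections.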

[2] = Aggregation property of the compound assessed as shift in peak width by 1H-NMR analysis; assay type: physicochemical
In short: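 Line widths, chemical shifts and peak intensities tracked; CAC taken as the concentration where intensities deviate from linear dependence, or, for line width, the minimal concentration that increases peak width.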

Albumin [3] = target: T1, Albumin (Homo sapiens, UniProt P02768); experiment: Displacement of dansylated arginine from human serum albumin by fluorescence assay; conditions: read-out: Kd(app)
T1 sequence (P02768 whole entry): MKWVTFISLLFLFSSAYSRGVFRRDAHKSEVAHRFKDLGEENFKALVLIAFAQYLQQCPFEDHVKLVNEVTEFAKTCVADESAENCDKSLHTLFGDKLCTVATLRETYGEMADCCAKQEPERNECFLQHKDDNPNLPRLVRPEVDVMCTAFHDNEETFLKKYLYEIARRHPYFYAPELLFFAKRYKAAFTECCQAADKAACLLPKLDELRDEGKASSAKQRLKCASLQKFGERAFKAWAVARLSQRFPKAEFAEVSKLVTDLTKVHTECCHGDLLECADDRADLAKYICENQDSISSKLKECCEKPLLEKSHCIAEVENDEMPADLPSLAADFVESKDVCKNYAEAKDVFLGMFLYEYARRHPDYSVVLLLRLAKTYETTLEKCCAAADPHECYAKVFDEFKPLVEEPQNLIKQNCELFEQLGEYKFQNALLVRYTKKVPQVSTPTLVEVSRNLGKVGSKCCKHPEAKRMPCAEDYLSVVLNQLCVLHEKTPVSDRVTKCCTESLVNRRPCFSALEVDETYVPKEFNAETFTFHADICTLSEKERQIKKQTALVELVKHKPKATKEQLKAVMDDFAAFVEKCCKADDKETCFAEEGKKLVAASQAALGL
In short: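 Competition of ligand against 100 μM dansyl-arginine (Sudlow site 1, 1:1 stoichiometry) bound to 2.5 μM HSA. Excitation 370 nm, emission 460 nm. Apparent Kd fitted by Wang's method using least squares, assuming no other ligand sites on HSA, so treated as a maximum apparent value.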

Albumin [4] = target: T1, Albumin; experiment: Displacement of [13C]oleic acid from human serum albumin by CH-HSQC spectra analysis
In short: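 Fatty-acid-free recombinant HSA at 250 μM in sodium phosphate buffer (20 mM NaPO4, pH 7.6, 50 mM NaCl, D2O), 37 °C for 30 min. 13C-oleic acid (100 mM stock in DMSO-d6, warmed to 50 °C for 10 min) added to 1.5 mM, then 2 h at 37 °C. CH-HSQC at 298 K; loss of site-specific cross-peaks A–H scored.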

[5] = target: T2, Rap guanine nucleotide exchange factor 3 (Homo sapiens) (UniProt O95398); experiment: Binding affinity to human EPAC1 cAMP binding domain (149 to 318 residues) assessed as peak size at 50 to 200 uM by dynamic light scattering analysis
T2 sequence (whole entry): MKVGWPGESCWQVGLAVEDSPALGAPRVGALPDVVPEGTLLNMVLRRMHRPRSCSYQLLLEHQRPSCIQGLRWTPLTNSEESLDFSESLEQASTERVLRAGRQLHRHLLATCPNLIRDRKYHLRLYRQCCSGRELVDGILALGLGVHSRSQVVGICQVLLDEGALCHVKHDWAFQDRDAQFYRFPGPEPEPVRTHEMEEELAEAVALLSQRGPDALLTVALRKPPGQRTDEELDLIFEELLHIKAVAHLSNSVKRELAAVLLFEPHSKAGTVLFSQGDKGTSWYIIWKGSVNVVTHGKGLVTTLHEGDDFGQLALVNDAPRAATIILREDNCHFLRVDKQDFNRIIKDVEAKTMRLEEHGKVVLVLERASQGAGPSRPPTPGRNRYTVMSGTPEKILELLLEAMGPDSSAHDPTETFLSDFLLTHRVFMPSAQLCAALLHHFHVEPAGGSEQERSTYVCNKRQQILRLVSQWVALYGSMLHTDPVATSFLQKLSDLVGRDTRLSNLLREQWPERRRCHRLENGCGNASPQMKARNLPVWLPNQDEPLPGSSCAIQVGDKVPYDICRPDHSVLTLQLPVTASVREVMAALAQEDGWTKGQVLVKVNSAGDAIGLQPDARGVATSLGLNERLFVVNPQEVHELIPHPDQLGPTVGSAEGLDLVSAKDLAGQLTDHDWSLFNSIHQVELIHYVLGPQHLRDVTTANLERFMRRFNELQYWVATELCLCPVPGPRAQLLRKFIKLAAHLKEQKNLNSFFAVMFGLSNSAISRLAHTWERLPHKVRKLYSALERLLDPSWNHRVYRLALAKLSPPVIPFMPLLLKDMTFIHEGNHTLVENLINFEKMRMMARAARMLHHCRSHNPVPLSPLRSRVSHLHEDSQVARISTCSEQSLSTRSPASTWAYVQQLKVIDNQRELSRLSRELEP
In short: (§1)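 Dynamic light scattering in NMR buffer, samples filtered through 0.22 μm and centrifuged 5 min at 13 500 rpm before measurement. Autocorrelation accumulated 150 s at a 173° scattering angle, in replicates of 3–5, with water viscosity used in analysis; intensity or volume size distributions reported.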

[6] = Binding affinity to Triton-X 100 assessed as change in chemical shift at 100 uM by 1H-NMR spectra analysis
[7] = Reversible binding affinity to Triton-X 100 at dilution from 100 uM by 1H-NMR spectra analysis
[8] = Binding affinity to Triton-X 100 assessed as inter-molecular saturation transfer at 100 uM at 6.61 ppm by STD spectra analysis
In short: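 STD NMR, saturation by a train of 40 Gaussian pulses of 50 ms each; selective on-resonance irradiation at the stated ppm (TX at 7.48 ppm), off-resonance at 30 ppm, interleaved and subtracted by phase cycling. 32K points, 16 ppm width centred at 4.7 ppm, 256 scans, 16 dummy scans, 0.1 s recycle delay (~15 min); 3 Hz exponential line broadening.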

[9] = target: T2, Rap guanine nucleotide exchange factor 3 (Homo sapiens); experiment: Binding affinity to human EPAC1 cAMP binding domain (149 to 318 residues) assessed as peak size at 50 to 200 uM using aggregate form of compound by dynamic light scattering analysis; in short: as §1
[10] = target: T3, Rap guanine nucleotide exchange factor 3 (Homo sapiens, UniProt O95398); experiment: Binding affinity to human EPAC1 cAMP binding domain (149 to 318 residues) using monomeric form of compound by [15N-1H]HSQC spectroscopic analysis
T3 sequence (O95398 whole entry): T2 sequence (whole entry)

[11] = Binding affinity to Triton-X 100 assessed as intra-molecular cross relaxation at 100 uM by NOESY spectra analysis
In short: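 2D NOESY and ROESY of 100 μM ESI with 0.025% Triton X-100 or 500 μM ESI with 0.05% Triton X-100; 2K × 512 complex points, 12 ppm spectral width centred at 4.7 ppm, intra- and intermolecular cross-peaks mapped.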

Albumin [12] = target: T1, Albumin; experiment: Binding affinity to human serum albumin assessed as inhibition of compound aggregation at 500 uM by surface plasmon resonance analysis
[13] = target: T2, Rap guanine nucleotide exchange factor 3 (Homo sapiens); experiment: Binding affinity to human EPAC1 cAMP binding domain (149 to 318 residues) assessed as change in chemical shift at 100 uM in presence of human serum albumin by [15N-1H]HSQC spectroscopic analysis relative to compound alone
[14] = Binding affinity to Triton-X 100 assessed as change in chemical shift for aggregate formation at 100 to 300 uM by 1H-NMR analysis
[15] = target: T2, Rap guanine nucleotide exchange factor 3 (Homo sapiens); experiment: Binding affinity to human EPAC1 cAMP binding domain (149 to 318 residues) assessed as increase in peak intensity in presence of human serum albumin by [15N-1H]HSQC spectroscopic analysis relative to control
Albumin [16] = target: T1, Albumin; experiment: Binding affinity to human serum albumin assessed as line broadening at 100 uM by 1D 1H NMR analysis
[17] = target: T2, Rap guanine nucleotide exchange factor 3 (Homo sapiens); experiment: Binding affinity to human EPAC1 cAMP binding domain (149 to 318 residues) at 100 uM in presence of triton X-100 by [15N-1H]HSQC spectroscopic analysis

Activity [1]: Active
Activity [2]: Not Active
Kd (Albumin [3]): 230 nM
Activity (Albumin [4]): Active
Activity [5]: < 5 nm
Activity [6]: Active
Activity [7]: Active
Activity [8]: Active
Activity [9]: 250 nm
Kd [10]: 20 µM
inhibition (INH) (Albumin [12]): Not Active
Activity [13]: < 30%
Activity [14]: Active
Activity [15]: 30 to 40%
Activity (Albumin [16]): Active
Activity [17]: Active
SMILES: CC(C)(C)c1cc(C(=O)/C(C#N)=N/Nc2cccc(Cl)c2)no1
Activity [11]: Active
